The target in test [1] is T1, Neuronal acetylcholine receptor; alpha4/beta2 (Homo sapiens, UniProt P17787+P43681). Briefly: Displacement of [3H]epibatidine from human alpha4beta2 nAchR expressed in SH-EP1 cells at 5 uM. The test is classed as cell-based. The essentials: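 Percent inhibition of control [3H]-epibatidine binding to human α4β2 expressed in SH-EP1 cells, with test compound at 5 μM. Reported ± standard error, with replicate number per value.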

Test [2] in a line: Displacement of [3H]methyllycaconitine from rat alpha7 nAchR in rat hippocampal membrane. Type of test: cell membranes, Hippocampus. An outline of the steps:
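α7 sites on rat hippocampal membranes, labelled with [3H]-methyllycaconitine. Inhibition of binding measured over a seven-point dose-response curve, with replicates averaged at each point. IC50 taken by least-squares non-linear regression against log concentration. Ki given ± standard error, with replicate number per value.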

Test [3] concerns the target T1, Neuronal acetylcholine receptor; alpha4/beta2. Briefly: Displacement of [3H]epibatidine from human alpha4beta2 nAchR expressed in SH-EP1 cells. The test is classed as cell-based. The essentials:
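Human α4β2 heterologously expressed in SH-EP1 cells, labelled with [3H]-epibatidine. Inhibition of binding measured over a seven-point dose-response curve, with replicates averaged at each point. IC50 taken by least-squares non-linear regression against log concentration. Ki reported ± standard error, with replicate number per value.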

Test [4] is described as follows: (§1) Partial agonist activity at rat alpha7 nAchR by patch clamp assay. Type of test: functional.
For another test, the species on record is Rattus norvegicus. The description is as §1. Type of test: functional.
For test [5], the target named is Neuronal acetylcholine receptor; alpha3/beta4 (Homo sapiens) (UniProt P30926+P32297). Nature of the test: Displacement of [3H]epibatidine from human alpha3beta4 nAchR expressed in SH-SY5Y cells at 5 uM. The test is classed as cell-based. The essentials:
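Radioligand displacement using [3H]-epibatidine on SH-SY5Y cell membranes (ganglion-type nicotinic receptors). Compounds tested at 5 μM; percent inhibition of control radioligand binding reported, with the number of replicates given for each result.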

T1 sequence (P17787 whole entry): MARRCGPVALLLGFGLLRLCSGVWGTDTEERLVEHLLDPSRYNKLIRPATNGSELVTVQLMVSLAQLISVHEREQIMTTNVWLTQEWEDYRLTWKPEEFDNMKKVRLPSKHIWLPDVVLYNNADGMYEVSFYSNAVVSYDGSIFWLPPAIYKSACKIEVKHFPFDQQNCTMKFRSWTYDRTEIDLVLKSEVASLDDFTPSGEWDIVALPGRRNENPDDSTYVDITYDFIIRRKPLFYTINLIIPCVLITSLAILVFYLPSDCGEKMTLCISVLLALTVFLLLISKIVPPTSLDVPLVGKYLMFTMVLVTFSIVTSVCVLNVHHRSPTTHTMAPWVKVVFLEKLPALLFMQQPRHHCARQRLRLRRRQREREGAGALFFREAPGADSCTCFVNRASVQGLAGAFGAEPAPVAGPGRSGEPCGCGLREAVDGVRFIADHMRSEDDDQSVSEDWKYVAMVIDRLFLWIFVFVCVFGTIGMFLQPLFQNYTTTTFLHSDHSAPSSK
T1 sequence (P43681 whole entry): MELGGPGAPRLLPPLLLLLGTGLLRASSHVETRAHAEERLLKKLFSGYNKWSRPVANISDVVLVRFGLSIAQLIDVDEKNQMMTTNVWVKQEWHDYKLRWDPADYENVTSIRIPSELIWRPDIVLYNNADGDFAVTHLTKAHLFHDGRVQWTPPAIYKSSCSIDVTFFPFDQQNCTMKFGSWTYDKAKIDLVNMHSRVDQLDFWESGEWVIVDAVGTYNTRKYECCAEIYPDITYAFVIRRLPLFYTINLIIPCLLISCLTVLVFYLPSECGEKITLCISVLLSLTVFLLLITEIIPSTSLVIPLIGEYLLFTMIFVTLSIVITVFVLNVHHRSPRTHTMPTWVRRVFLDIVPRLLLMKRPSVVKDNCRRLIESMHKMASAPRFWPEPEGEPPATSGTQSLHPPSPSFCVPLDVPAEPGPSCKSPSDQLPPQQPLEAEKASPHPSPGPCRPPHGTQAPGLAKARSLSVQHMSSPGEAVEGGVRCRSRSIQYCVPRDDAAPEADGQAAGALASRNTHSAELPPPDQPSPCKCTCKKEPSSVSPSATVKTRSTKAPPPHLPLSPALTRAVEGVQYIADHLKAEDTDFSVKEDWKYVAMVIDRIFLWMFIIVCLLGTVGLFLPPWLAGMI

`O=C1CC(c2ccco2)=NCC2(CN3CCC2CC3)N1` (stereo not given) had an inhibition in test [1] of 14%. The molecule further came in with a Ki in test [2] of 150 nM. In test [1], `COc1cccc(C2=NCC3(CN4CCC3CC4)NC(=O)C2)c1` (stereo not given) showed an inhibition of 12%. In addition, the Ki in test [2] stood at 87 nM. Turning to `O=C1NCC2(CN3CCC2CC3)NC(=O)C1c1ccccc1` (stereo not given), the inhibition in test [1] was found to be 2%. The same measure, in the same setting: to `C1=NCC2(CN3CCC2CC3)NC=C1c1ccccc1` (stereo not given) belongs 6%. The molecule `COc1ccc(C2=NCC3(CN4CCC3CC4)NC(=O)C2)cc1` (stereo not given) displayed an inhibition in test [1] of 42%. Further, the inhibition constant (Ki) in test [2] came to 42 nM. Regarding `c1ccc(C2=NC3(CN2)CN2CCC3CC2)cc1` (stereo not given), in test [1], the inhibition turned out to be 11%.

The molecule `COc1ccccc1C1=NCC2(CN3CCC2CC3)NC(=O)C1` (stereo not given) had an inhibition in test [1] of 7%. Besides, the Ki in test [2] is 110 nM. Take `OC1=CC(c2ccccc2)=NCC2(CN3CCC2CC3)N1` (stereo not given): in test [1], the inhibition worked out at 15%. In addition, the affinity in test [2] corresponds to a Ki of 140 nM. The corresponding values for `Nc1c(C2=NC3(CN2)CN2CCC3CC2)oc2ccccc12` (stereo not given) are 9% and 120 nM. `O=C1CC(c2cccs2)=NCC2(CN3CCC2CC3)N1` (stereo not given) showed an inhibition in test [1] of 20%. Also, in test [2], the Ki worked out at 58 nM.

Take `c1ccc2oc(C3=NC4(CN3)CN3CCC4CC3)cc2c1` (stereo not given): the inhibition in test [1] was 4%. `COc1ccc(/C=C2\CCCN=C2c2cccnc2)c(OC)c1` [GTS-21]: the Ki in test [3] was determined as 51 nM; in test [2], 1300 nM. Regarding `Oc1c(C2=NC3(CN2)CN2CCC3CC2)oc2ccccc12` (stereo not given), in test [1], the inhibition is 32%. The concentration for a half-maximal effect (EC50) in test [4] amounted to 600 nM. The same molecule showed an Emax in the test filed under Rattus norvegicus of 53%. In addition, in test [2], the affinity corresponds to a Ki of 7 nM. Consider `COc1cc(O)ccc1/C=C1\CCCN=C1c1cccnc1`, for which the inhibition was determined as 75% in test [5] and 97% in test [1]. In test [1], `O=C1CC(c2ccc(Br)s2)=NCC2(CN3CCC2CC3)N1` (stereo not given) gave an inhibition of 62%. In addition, the Ki in test [2] is 77 nM.

For the molecule `Oc1ccccc1C1=NC2(CN1)CN1CCC2CC1` (stereo not given), the inhibition in test [1] was 4%. In test [2], this molecule came in with a Ki of 290 nM.
